Results published in ChEMBL document CHEMBL2046296, “Synthesis and antidepressant activity of arylalkanol-piperidine derivatives as triple reuptake inhibitors” (Eur J Med Chem, 2012).

How the values were obtained:
Mus musculus [1] = experiment: Antidepressant activity in mouse assessed as decrease in immobility at 10 mg/kg, po administered 30 mins prior to testing by tail suspension test relative to vehicle control; type: functional; set-up: scale not given: the % may be the effect or the level left
Outline: (§1)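 Oral doses of 10–50 mg/kg (three doses) were given once, 30 min before testing. Mice were hung by adhesive tape 1 cm from the tail tip, 75 cm above the tabletop. Immobility was recorded for 5 min, scored blind, 10–12 mice per group, against vehicle controls. One-way ANOVA with Scheffe post hoc test; p<0.05 significant.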

Mus musculus [2] = experiment: Antidepressant activity in mouse assessed as decrease in immobility at 50 mg/kg, po administered 30 mins prior to testing by tail suspension test relative to vehicle control; type: functional; set-up: scale not given: the % may be the effect or the level left; outline: as §1
[3] = biological target: T1, 5-hydroxytryptamine receptor 1A (Homo sapiens) (UniProt P08908); experiment: Displacement of [3H]8-OH-DPAT from human recombinant 5HT1A receptor expressed in CHO cells at 10 uM after 60 mins by liquid scintillation counting; type: cell-based
T1 sequence (whole entry): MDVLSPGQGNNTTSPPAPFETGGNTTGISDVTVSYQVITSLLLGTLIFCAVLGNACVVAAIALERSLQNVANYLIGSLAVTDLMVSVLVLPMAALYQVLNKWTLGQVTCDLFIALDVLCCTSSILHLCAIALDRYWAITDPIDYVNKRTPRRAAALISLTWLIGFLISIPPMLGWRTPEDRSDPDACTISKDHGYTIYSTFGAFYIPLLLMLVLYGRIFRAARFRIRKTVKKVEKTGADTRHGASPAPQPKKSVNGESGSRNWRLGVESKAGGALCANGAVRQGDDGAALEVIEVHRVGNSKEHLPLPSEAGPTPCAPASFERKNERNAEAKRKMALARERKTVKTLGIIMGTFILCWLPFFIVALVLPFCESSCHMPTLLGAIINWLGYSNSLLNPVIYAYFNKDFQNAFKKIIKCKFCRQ
Outline: (§2)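 Radioligand binding panel run by a contract lab (CEREP). Percent inhibition of specific radioligand binding was measured at a single primary test concentration of 10.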

[4] = biological target: T2, 5-hydroxytryptamine receptor 3A (Homo sapiens) (UniProt P46098); experiment: Displacement of [3H]BRL43694 from human recombinant 5HT3 receptor expressed in CHO cells at 10 uM after 60 mins by liquid scintillation counting; type: cell-based; outline: as §2
T2 sequence (whole entry): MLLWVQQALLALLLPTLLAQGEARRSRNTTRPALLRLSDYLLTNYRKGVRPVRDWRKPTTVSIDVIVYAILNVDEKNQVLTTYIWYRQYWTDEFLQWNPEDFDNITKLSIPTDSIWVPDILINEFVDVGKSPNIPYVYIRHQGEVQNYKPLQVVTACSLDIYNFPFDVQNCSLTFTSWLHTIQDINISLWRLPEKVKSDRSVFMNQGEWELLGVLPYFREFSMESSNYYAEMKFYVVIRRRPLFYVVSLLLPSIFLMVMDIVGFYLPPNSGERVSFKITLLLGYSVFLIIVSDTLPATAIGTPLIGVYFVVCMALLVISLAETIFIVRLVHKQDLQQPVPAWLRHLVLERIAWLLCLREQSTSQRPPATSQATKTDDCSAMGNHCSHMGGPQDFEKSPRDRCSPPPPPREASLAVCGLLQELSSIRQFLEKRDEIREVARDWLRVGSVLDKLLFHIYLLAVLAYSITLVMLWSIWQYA

[5] = biological target: 5-hydroxytryptamine receptor 5A (Homo sapiens) (UniProt P47898); experiment: Displacement of [3H]LSD from 5HT5A receptor at 10 uM; outline: as §2
[6] = biological target: 5-hydroxytryptamine receptor 6 (Homo sapiens) (UniProt P50406); experiment: Displacement of [3H]LSD from human recombinant 5HT6 receptor expressed in HEK293 cells at 10 uM after 60 mins by liquid scintillation counting; type: cell-based; outline: as §2
[7] = biological target: D(2) dopamine receptor (Homo sapiens) (UniProt P14416); experiment: Displacement of [3H]Methylspiperone from dopamine D2 receptor at 10 uM; outline: as §2
[8] = biological target: D(3) dopamine receptor (Homo sapiens) (UniProt P35462); experiment: Displacement of [3H]Methylspiperone from human recombinant dopamine D3 receptor expressed in CHO cells at 10 uM after 60 mins by liquid scintillation counting; type: cell-based; outline: as §2
[9] = biological target: T3, Muscarinic acetylcholine receptor M1 (Homo sapiens) (UniProt P11229); experiment: Displacement of [3H]pirenzepine from human recombinant M1 receptor expressed in CHO cells at 10 uM after 60 mins by liquid scintillation counting; type: cell-based; outline: as §2
T3 sequence (whole entry): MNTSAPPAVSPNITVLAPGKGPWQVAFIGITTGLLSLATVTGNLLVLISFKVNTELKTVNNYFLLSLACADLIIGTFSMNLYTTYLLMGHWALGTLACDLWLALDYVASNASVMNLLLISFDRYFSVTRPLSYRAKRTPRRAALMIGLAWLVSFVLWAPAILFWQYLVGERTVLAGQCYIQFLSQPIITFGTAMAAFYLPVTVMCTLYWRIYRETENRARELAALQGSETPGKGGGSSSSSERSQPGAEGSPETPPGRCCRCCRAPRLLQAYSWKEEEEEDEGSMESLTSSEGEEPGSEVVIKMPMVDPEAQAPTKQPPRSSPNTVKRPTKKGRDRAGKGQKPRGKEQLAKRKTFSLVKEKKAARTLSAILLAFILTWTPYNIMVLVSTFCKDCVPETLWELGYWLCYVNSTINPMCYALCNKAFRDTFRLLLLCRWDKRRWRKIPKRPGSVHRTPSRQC

[10] = biological target: T4, Muscarinic acetylcholine receptor M2 (Homo sapiens) (UniProt P08172); experiment: Displacement of [3H]AF-DX384 from M2 receptor at 10 uM; outline: as §2
T4 sequence (whole entry): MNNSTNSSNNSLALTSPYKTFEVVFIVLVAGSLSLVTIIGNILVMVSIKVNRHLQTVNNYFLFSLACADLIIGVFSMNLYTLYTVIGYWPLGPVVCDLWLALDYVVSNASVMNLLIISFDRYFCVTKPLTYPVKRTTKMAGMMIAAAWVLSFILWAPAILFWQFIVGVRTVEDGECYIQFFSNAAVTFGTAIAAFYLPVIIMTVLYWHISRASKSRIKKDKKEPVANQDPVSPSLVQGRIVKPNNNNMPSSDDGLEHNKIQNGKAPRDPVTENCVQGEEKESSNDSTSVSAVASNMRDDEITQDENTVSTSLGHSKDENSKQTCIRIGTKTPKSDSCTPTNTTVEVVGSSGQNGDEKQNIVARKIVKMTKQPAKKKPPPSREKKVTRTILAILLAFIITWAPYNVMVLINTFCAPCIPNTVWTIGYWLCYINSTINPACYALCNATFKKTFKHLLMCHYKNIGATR

[11] = biological target: Sodium-dependent dopamine transporter (Homo sapiens, UniProt Q01959); experiment: Inhibition of [3H]dopamine uptake at human DAT expressed in HEK293 cells after 10 mins by scintillation counting
[12] = biological target: Sodium-dependent serotonin transporter (Homo sapiens, UniProt P31645); experiment: Inhibition of [3H]serotonin uptake at human SERT expressed in HEK293 cells after 10 min by scintillation counting
Mus musculus [13] = experiment: Antidepressant activity in po dosed mouse assessed as decrease in immobility administered 30 mins prior to testing by tail suspension test relative to vehicle control; type: functional, organism-based; outline: as §1

Sequence of D(2) dopamine receptor (Homo sapiens) (P14416 whole entry): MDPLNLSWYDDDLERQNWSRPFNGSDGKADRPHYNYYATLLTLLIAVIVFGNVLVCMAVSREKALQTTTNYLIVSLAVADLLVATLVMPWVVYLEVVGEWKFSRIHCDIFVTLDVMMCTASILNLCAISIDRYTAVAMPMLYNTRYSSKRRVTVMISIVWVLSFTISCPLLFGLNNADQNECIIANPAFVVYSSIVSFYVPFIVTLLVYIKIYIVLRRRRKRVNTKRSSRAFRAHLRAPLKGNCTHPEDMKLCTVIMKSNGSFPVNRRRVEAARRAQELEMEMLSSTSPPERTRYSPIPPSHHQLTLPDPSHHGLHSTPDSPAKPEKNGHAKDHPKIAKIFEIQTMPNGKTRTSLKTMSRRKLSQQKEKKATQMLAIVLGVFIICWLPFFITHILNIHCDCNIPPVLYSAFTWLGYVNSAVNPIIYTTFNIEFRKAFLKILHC
Sequence of D(3) dopamine receptor (Homo sapiens) (P35462 whole entry): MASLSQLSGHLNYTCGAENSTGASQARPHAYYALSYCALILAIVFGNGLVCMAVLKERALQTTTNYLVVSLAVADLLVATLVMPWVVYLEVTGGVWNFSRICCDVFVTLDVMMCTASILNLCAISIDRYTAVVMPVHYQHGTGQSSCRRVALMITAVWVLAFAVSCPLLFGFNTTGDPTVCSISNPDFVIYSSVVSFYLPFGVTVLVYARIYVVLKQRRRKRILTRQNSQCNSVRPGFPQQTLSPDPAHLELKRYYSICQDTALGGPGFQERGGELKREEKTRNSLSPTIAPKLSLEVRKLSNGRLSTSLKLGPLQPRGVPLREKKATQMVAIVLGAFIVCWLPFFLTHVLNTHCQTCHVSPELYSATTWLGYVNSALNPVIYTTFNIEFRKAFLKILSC
Sequence of Sodium-dependent dopamine transporter (Q01959 whole entry): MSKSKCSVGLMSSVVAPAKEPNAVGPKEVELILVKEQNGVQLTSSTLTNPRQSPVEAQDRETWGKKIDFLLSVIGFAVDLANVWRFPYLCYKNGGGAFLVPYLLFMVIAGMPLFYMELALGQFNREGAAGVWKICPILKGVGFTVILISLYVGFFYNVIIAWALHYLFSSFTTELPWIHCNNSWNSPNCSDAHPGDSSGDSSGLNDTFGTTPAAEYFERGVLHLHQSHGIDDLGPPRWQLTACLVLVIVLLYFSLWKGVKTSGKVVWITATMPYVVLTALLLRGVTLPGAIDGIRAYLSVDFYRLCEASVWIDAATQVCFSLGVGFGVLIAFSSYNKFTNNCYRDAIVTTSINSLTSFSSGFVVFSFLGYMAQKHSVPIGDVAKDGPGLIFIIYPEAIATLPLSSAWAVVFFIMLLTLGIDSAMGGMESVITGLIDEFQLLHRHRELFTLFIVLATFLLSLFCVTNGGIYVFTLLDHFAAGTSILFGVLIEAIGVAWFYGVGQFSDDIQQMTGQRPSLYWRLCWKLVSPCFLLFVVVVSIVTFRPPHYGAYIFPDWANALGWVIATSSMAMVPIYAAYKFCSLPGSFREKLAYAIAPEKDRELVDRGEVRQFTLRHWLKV
Sequence of Sodium-dependent serotonin transporter (P31645 whole entry): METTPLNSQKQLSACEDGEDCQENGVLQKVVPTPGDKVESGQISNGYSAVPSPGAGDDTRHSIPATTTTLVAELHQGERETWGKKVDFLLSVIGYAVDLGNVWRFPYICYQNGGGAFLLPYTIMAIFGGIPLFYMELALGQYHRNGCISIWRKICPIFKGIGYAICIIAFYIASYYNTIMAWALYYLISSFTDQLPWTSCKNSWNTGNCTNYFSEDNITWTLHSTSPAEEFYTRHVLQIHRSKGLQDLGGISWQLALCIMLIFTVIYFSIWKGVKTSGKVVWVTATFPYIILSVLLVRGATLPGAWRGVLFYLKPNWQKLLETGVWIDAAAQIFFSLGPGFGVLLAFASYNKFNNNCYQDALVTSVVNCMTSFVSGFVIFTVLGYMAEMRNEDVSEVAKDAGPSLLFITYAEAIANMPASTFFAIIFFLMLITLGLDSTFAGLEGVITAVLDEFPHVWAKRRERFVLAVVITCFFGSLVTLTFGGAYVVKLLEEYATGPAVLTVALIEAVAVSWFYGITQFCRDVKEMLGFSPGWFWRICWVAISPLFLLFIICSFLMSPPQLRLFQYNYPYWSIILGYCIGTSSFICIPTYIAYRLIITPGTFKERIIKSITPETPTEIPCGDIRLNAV
Sequence of 5-hydroxytryptamine receptor 5A (Homo sapiens) (P47898 whole entry): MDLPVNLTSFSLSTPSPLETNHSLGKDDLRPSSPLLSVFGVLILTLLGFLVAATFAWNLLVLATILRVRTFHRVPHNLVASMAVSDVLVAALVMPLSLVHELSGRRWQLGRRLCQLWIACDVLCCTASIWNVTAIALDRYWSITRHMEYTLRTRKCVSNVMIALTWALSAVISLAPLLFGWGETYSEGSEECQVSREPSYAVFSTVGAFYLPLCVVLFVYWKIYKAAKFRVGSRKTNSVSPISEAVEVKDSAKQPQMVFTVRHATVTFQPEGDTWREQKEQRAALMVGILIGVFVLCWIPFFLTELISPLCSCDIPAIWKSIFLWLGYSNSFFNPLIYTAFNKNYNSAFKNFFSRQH
Sequence of 5-hydroxytryptamine receptor 6 (Homo sapiens) (P50406 whole entry): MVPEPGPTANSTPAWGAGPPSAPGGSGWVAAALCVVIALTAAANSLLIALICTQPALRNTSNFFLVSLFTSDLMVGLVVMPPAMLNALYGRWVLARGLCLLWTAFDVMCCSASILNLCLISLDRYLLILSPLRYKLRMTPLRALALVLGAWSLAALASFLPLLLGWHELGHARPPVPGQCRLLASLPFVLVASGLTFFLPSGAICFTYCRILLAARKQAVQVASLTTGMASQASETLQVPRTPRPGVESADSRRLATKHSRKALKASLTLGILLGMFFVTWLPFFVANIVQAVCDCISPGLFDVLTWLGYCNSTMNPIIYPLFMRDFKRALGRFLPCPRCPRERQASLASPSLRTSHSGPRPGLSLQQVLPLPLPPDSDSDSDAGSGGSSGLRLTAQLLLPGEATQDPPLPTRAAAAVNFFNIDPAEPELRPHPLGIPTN

| SMILES | Activity (Mus musculus [1]) [%] | Activity (Mus musculus [2]) [%] | inhibition [3] [%] | inhibition [4] [%] | inhibition [5] [%] | inhibition [6] [%] | inhibition [7] [%] | inhibition [8] [%] | inhibition [9] [%] | inhibition [10] [%] | IC50 [11] [nM] | IC50 [12] [nM] | Activity (Mus musculus [13]) |
| --- | --- | --- | --- | --- | --- | --- | --- | --- | --- | --- | --- | --- | --- |
| OC(CCN1CC=C(Cc2ccccc2)CC1)c1cc2ccccc2s1 (racemic) | 14 | 34 | 65.4 | 10.6 | 0.2 | 53.7 | 10.8 | 1.2 | 31.2 | 6.5 | 491 | 255 |  |
| OC(CCN1CC=C(Cc2ccccc2)CC1)c1csc2ccccc12 (racemic) | 32 | 64 | 33.4 | 8.3 | 33.5 | 16.8 | 4.3 | 3.5 | 4.3 | 3.7 | 566 | 171 | Dose-dependent effect |
| COc1ccc2cc(C(O)CCN3CC=C(Cc4ccccc4)CC3)ccc2c1Cl (racemic) | 21 | 57 | 46.5 | 0.5 |  | -0.9 | -0.5 | 11.3 | 57.8 | 12.9 | 346 | 265 | Dose-dependent effect |
| OC(CCN1CCC(O)(Cc2ccccc2)CC1)c1ccc(Cl)c(Cl)c1 (racemic) | 33 | 64 | 27.3 | 14.1 | 41.6 | 14.8 | 19.2 | 4.6 | 34.2 | 16.5 | 564 | 337 | Dose-dependent effect |
| OC(CCN1CC=C(Cc2ccccc2)CC1)c1ccc(Cl)c(Cl)c1 (racemic) | 24 | 35 | 10.3 | 25.1 |  | 1.9 | 31.4 | 10.3 | 10.7 | 7.9 | 689 | 425 |  |
